Consider 19 compounds from ChEMBL document CHEMBL1138158, “Synthesis, pharmacology, and structure-activity relationships of novel imidazolones and pyrrolones as modulators of GABAA receptors” (J Med Chem, 2006).

A short description of data set [1]: Partition coefficient of the compound, log P. Format: physicochemical. Particulars: octanol/water. In a few lines:
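Experimental 1-octanol/water partition coefficient.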

Data set [2] addresses GABA-A receptor; anion channel (Rattus norvegicus) (UniProt O09028+P15431+P18506+P18508+P19969+P20236+P23574+P23576+P28471+P28473+P30191+P62813+P63079+P63138+Q91ZM7+Q9ES14). In words: Inhibition of Wistar rat benzodiazepine receptor at 2 uM. Format: protein-complex assay.
Data set [3] deals with Mus musculus. The data set is described as follows: Neurotoxicological activity in NMRI BR mice after ip administration by rotarod test. Format: functional. The essentials: (§1)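 Male mice (CF-1 at NIH; NMRI BR at elbion), trained beforehand, dosed i.p. Motor impairment was defined as failure to stay on a rod (6 rpm, 0.9 cm diameter) for 1 min in at least one of three trials. The same animals were tested at several times (≥3 doses, n = 8/group). TD50 at peak time by probit analysis.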
In general terms: Falling from the rotarod earlier than controls is read as motor impairment.

Data set [4] concerns Mus musculus. In words: Anxiolytic activity in NMRI BR mice after ip administration by PTZ test. The format is functional. In a few lines:
(§2)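 Male mice (NMRI BR at elbion, three per dose; CF-1 at NIH, up to five) given compound or vehicle i.p. at 30, 100, 300 mg/kg, 30 min and 4 h pretreatment. PTZ 85 mg/kg s.c. into neck, then 30 min observation for first generalized clonic seizure with loss of righting reflex.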

Data set [5] deals with GABA-A receptor; anion channel. The data set is described as follows: Binding affinity to Wistar rat benzodiazepine receptor. Format: protein-complex assay. In a few lines: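 Rat (male Wistar, 180-200 g) whole-brain membranes without cerebellum in 0.05 M Tris/HCl pH 7.7. Bound ligand separated on filters and counted by scintillation. IC50 from 6-10 concentrations, Ki by Cheng-Prusoff, at least four repeats averaged.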

The subject of data set [6] is Rattus norvegicus. In words: Anxiolytic activity in rat after oral administration by PTZ test. The format is functional. The essentials:
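Rats dosed orally. PTZ 70 mg/kg given s.c., then 30 min observation for first generalized clonic seizure with loss of righting reflex. Protection was measured at several pretreatment times (n = 3-4), and the peak time was used for the dose-response.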

Data set [7] relates to Mus musculus. The data set is described as follows: Anxiolytic activity in CF1 mice after ip administration by PTZ test. The format is functional. The essentials: as §2
The test system of data set [8] is Rattus norvegicus. The data set is described as follows: Neurotoxicological activity in rat after oral administration by rotarod test. The format is functional. In a few lines: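 Trained male rats dosed orally. Motor impairment was defined as failure to stay on a rod (8 rpm, 6 cm diameter) for 1 min in at least one of three trials. The same animals were tested at several time points (≥3 dose groups, n = 8/group). TD50 at time of peak neurotoxicity by probit analysis.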

In data set [9] the test system is Mus musculus. In words: Neurotoxicological activity in CF1 mice after ip administration by rotarod test. The format is functional. In a few lines:
as §1

For data set [10], the system named is Rattus norvegicus. The data set is described as follows: Anxiolytic activity in rat after oral administration by vogel conflict test. Format: functional. The settings on record: read-out: MED. The essentials:
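Modified Vogel conflict test in rats after oral dosing. Water-deprived 24 h, trained to drink 5.0% glucose for 5 min, deprived a further 24 h. The 210 s test session had 30 s unpunished drinking, then 180 s with mild shock on touching the drinking tube. Punished and unpunished licks counted. Minimal effective dose reported.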

In data set [11] the test system is Cynomolgus monkey. The data set is described as follows: Plasma concentration in cynomolgus monkey at 30 mg/kg, po. Format: ADME, organism-based, Macaca fascicularis. The arrangement: dose 30 mg/kg, route oral. The settings on record: in vivo.

What is called logP is a log measure of how a compound divides between an organic and an aqueous phase. A word on the inhibition: it is the drop in the measured response relative to a control, in per cent. Broadly, the TD50 is the dose at which the toxic effect under study appears in half of the subjects. What is called ED50 is the dose that gives a 50% effect, or the effect in half of the subjects. For `O=C1N=C(N2CCOCC2)CN1c1ccc(Cl)c(Cl)c1`, the logP in data set [1] is 1.9. In addition, in [2], the inhibition was below 20%. Further, in data set [3], the TD50 is above 300 mg/kg. The compound further returned an ED50 in [4] above 300 mg/kg.

A word on the Ki: it is the equilibrium dissociation constant of an inhibitor or competing ligand from its target. In the case of `Clc1ccc(-n2cnc(-c3ccccc3)c2)cc1`, the logP in [1] came out at 3.7. Moreover, the Ki in [5] was 3.29 µM. Besides, the TD50 in data set [3] was above 300 mg/kg. Further, the 50% effective dose (ED50) in data set [4] is above 300 mg/kg.

Regarding `O=C1C=C(N2CCOCC2)CN1c1ccc(F)cc1`, the Ki in data set [5] is 0.494 µM. This compound displayed a TD50 in [3] above 300 mg/kg. Further, the 50% effect level in data set [4] (ED50) was put at a dose of 337 mg/kg.

In turn, `O=C1N=C(N2CCOCC2)CN1c1cccc(Cl)c1` yielded a logP in data set [1] of 1.3. The compound further returned an inhibition in [2] below 20%. In addition, the TD50 in data set [3] was above 300 mg/kg. Besides, in data set [4], the ED50 was above 300 mg/kg.

In the case of `O=c1oc(-c2ccccc2)nn1-c1ccc(Cl)cc1`, the logP in [1] was 2.6. In addition, in data set [2], the inhibition was below 20%. Besides, the TD50 in [3] is above 300 mg/kg. The same compound yielded an ED50 in data set [4] above 300 mg/kg.

On to `CN1CCN(C2=NC(=O)N(c3ccc(Cl)cc3)C2)CC1`, for which the logP in [1] turned out to be 2.2. For the same compound, in [2], the inhibition was below 20%. In [3], this compound displayed a TD50 above 100 mg/kg. In [4], this compound yielded an ED50 above 300 mg/kg.

As for `O=C1N=C(N2CCOCC2)CN1c1ccc(F)cc1`, the ED50 is 34.1 mg/kg in [6] and 35 mg/kg in data set [7]. This compound returned an inhibition in [2] below 20%. The TD50 in data set [8] was above 60 mg/kg; in [9], above 500 mg/kg.

In data set [1], `COC1(OC)C(N2CCOCC2)=NC(=O)N1c1ccc(Cl)cc1` returned a logP of 1.7. This compound returned an inhibition in [2] below 20%. The same compound registered a TD50 in data set [3] above 30 mg/kg. For the same compound, in data set [4], the ED50 was above 100 mg/kg.

In turn, `CN(C)C1=NC(=O)N(c2ccc(Cl)cc2)C1` yielded a logP in [1] of 1.6. Further, the inhibition in data set [2] is below 20%. In addition, the TD50 in data set [3] is above 300 mg/kg. Also, the 50% effective dose (ED50) in data set [4] is above 300 mg/kg.

Take `O=C1N=C(N2CCOCC2)CN1c1ccc(Br)cc1`: the logP in data set [1] is 1.4. The ED50 worked out at 27.7 mg/kg in [6] and 21.8 mg/kg in data set [4]. Moreover, the Ki in data set [5] came out at 3.06 µM. In addition, the TD50 was 473 mg/kg in data set [8] and 345 mg/kg in data set [3]. In [10], the minimal effective dose was 100 mg/kg.

On to `O=C1N=C(N2CCOCC2)CN1c1ccc(Cl)cc1` [IMEPITOIN], for which, in data set [1], the logP was found to be 1.5. The compound also displayed a concentration in [11] of 39 µM. Besides, in data set [7], the ED50 was 17.2 mg/kg. The compound further registered a Ki in [5] of 4.35 µM. In addition, the TD50 in data set [8] turned out to be 998 mg/kg; in data set [3], 75.6 mg/kg; in [9], 176 mg/kg. Moreover, the minimal effective dose in [10] was 3 mg/kg.

Compound `O=C1N=C(N2CCOCC2)CN1Cc1ccccc1` had a logP in [1] of 0.5. This compound displayed an inhibition in [2] below 20%. Besides, the TD50 in data set [3] is above 300 mg/kg. This compound also returned an ED50 in [4] above 300 mg/kg.

As for `O=C1N=C(N2CCCC2)CN1c1ccc(Cl)cc1`, the logP in data set [1] came to 2. Also, the median effective dose (ED50) in [6] was 14.2 mg/kg; in data set [4], above 300 mg/kg. In data set [5], the Ki was 4.29 µM. Also, the TD50 in [8] was above 500 mg/kg; in data set [3], above 300 mg/kg. Moreover, the minimal effective dose in data set [10] was found to be 3 mg/kg.

`O=C1C=C(N2CCCC2)C(=O)N1c1ccc(F)cc1` had a logP in data set [1] of 2.3. In data set [2], this compound came in with an inhibition below 20%. This compound gave a TD50 in data set [3] above 300 mg/kg. Further, the ED50 in [4] was above 200 mg/kg.

`O=c1cc(-c2ccccc2)on1-c1ccc(Cl)cc1` yielded a log partition coefficient (logP) in data set [1] of 4.1. The TD50 in [3] is below 300 mg/kg. In [4], this compound registered an ED50 of 253 mg/kg.

As to `O=C1N=C(N2CCOCC2)CN1c1ccccc1`, the logP in data set [1] stood at 0.6. Further, the Ki in data set [5] amounted to 6.28 µM. The compound also gave a TD50 in [3] above 300 mg/kg. This compound also displayed an ED50 in [4] of 121 mg/kg.

`O=C1N=C(N2CCOCC2)CN1Cc1c(Cl)cccc1Cl`: the logP in data set [1] was determined as 1.3. The compound further had a TD50 in data set [3] above 300 mg/kg. This compound registered an ED50 in data set [4] above 300 mg/kg.

Turning to `Cc1cccc(N2CC(N3CCOCC3)=CC2=O)c1`, the logP in [1] came out at 1.5. Also, the Ki in [5] was found to be 4.45 µM. The compound further had a TD50 in data set [3] below 100 mg/kg. In data set [4], this compound yielded a median effective dose (ED50) of 62.3 mg/kg.

Turning to `CC(c1ccccc1)N1CC(N2CCOCC2)=NC1=O` (stereo not drawn), the logP in data set [1] is 0.8. Further, the TD50 in data set [3] is above 100 mg/kg. Also, in data set [4], the median effective dose (ED50) was above 300 mg/kg.
